Measured values taken from ChEMBL document CHEMBL3297695, “Sesquiterpenoids from Pittocaulon filare” (2014).

Experiments:
Mus musculus [1] = test: Antiinflammatory activity against CD1 mouse ear edema model assessed as reduction of TPA-induced ear edema measured per ear administered topically 10 mins prior to TPA challenge measured after 4 hrs; format: functional
Procedure, shortened: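 Male CD-1 mice (25−30 g), housed at 27 ± 1 °C on a 12/12 h light−dark cycle with food and water ad libitum. Compounds were applied topically to the ear in acetone−CH2Cl2 (1:1). Edema was induced by TPA and quantified as the weight of ear biopsies taken 4 h after sample application. The ID50 is expressed in μmol/ear. Data are mean ± SEM.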

Mus musculus [2] = test: Antiinflammatory activity against TPA-induced CD1 mouse ear edema model assessed as neutrophil infiltration by measuring myeloperoxidase content at 1 umol/ear administered topically 10 mins prior to TPA challenge measured after 4 hrs relative to control; format: functional
Procedure, shortened: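 Male CD-1 mice (25−30 g), ear edema induced by TPA. Compounds were applied topically at 1 μmol/ear in acetone−CH2Cl2 (1:1). MPO activity, used as a marker of neutrophils, was measured in ear biopsies taken 4 h after application by an adapted Bradley/Suzuki method. Results are given as % MPO content, mean ± SEM, analysed by ANOVA with Dunnett test against control.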

Row | SMILES | Activity (Mus musculus [1]) | ID50 (Mus musculus [1]) [µmol] | Activity (Mus musculus [2]) [%]
1 | C=C1[C@H]2[C@@H](/C(=C/C)C(=O)[C@H]2OC(=O)[C@@H](C)CC)[C@H]([C@@]2(C)CO2)[C@@H](OC(=O)[C@@H](C)CC)[C@H]1OC(=O)/C=C(\C)CC | Dose-dependent effect | 0.55 | 11.07
2 | C=C1[C@@H]2CC(=O)[C@H]([C@@H](C)OC(C)=O)[C@H]2[C@H](C(C)C)[C@@H](OC(=O)[C@@H](C)CC)[C@H]1OC(=O)/C=C(\C)CC | Dose-dependent effect | 0.17 | 12.67
3 | C=C1[C@H]2[C@@H]([C@@H]([C@@H](C)OC(C)=O)C(=O)[C@H]2OC(=O)[C@@H](C)CC)[C@H]([C@@]2(C)CO2)[C@@H](OC(=O)[C@@H](C)CC)[C@H]1OC(=O)/C=C(\C)CC | Dose-dependent effect | 0.18 | 19.05
4 | COc1ccc2c(c1)c(CC(=O)O)c(C)n2C(=O)c1ccc(Cl)cc1 [INDOMETHACIN] |  | 0.24 | 8.83
